The text below walks through data of ChEMBL document CHEMBL1125516, “TSAO analogues. Stereospecific synthesis and anti-HIV-1 activity of 1-[2',5'-bis-O-(tert-butyldimethylsilyl)-beta-D-ribofuranosyl]-3'-spiro -5''- (4''-amino-1'',2''-oxathiole 2'',2''-dioxide) pyrimidine and pyrimidine-modified nucleosides” (J Med Chem, 1992).

Test [1] concerns MT4. Nature of the test: Concentration required to inhibit HIV-1 induced cytopathicity in MT-4 cells by 50%. In kind it is functional, cell-based. The conditions noted are these: Homo sapiens. An outline of the steps:
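HIV-1 IIIB-infected human MT-4 cells (HTLV-1-transformed), 5 x 10^5 cells/mL, infected at 100 CCID50 per mL of cell suspension, then mixed with compound dilutions. After 5 days, viable cells were counted by trypan blue staining in a blood-cell-counting chamber. EC50 is the concentration […]. Values are means of at least three to five independent experiments.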
For orientation: Damage to the host cells serves as the signal in cytopathic effect assays.

Test [2] is described as follows: Selectivity index was defined as the ratio of CC50 to EC50. In kind it is functional. The method, boiled down:
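The ratio is CC50/EC50. Both come from MT-4 cells at 5 × 10^5 cells/mL, mixed 1:1 with compound dilutions for 5 days, with viable cells counted by trypan blue. EC50 used cells infected with HIV-1 (IIIB) at 100 CCID50 per mL. CC50 used mock-infected cells. […] Values are means of three to five experiments.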

For test [3], the system named is MT4. Nature of the test: Cytotoxic concentration required to reduce MT-4 cell viability by 50%. In kind it is functional. Conditions: Homo sapiens. An outline of the steps: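 MT-4 cells (HTLV-1-transformed human T-lymphocytes) at 5 × 10^5 cells/mL were mock-infected and mixed 1:1 with serial dilutions of compound. After 5 days, viable cells were counted by trypan blue exclusion in a blood-cell-counting chamber. CC50 is the concentration reducing viable cell number by 50%. Values are means of at least three to five independent experiments.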

Usually EC50 stands for the concentration at which the effect is half-maximal. The CC50 is the concentration at which the toxic effect on the cells reaches its halfway point. In turn, `Cc1cn([C@@H]2O[C@H](COC(=O)c3ccccc3)[C@@]3(OS(=O)(=O)C=C3N)[C@H]2O[Si](C)(C)C(C)(C)C)c(=O)[nH]c1=O` came in with a concentration for a half-maximal effect (EC50) in the test with MT4 [1] of over 15 µM. Also, the Selectivity index in test [2] was under 2.5. This compound also displayed a CC50 in the test with MT4 [3] of 36 µM.

Take `Cc1cn([C@@H]2O[C@H](CO[Si](C)(C)C(C)(C)C)C3(OS(=O)(=O)C=C3N)[C@H]2O[Si](C)(C)C(C)(C)C)c(=O)[nH]c1=O` (some centres undefined): in the test on MT4 [1], the EC50 was found to be 0.06 µM. Moreover, half-maximal cytotoxicity in the test with MT4 [3] (CC50) was put at 14 µM.

`Cc1cn([C@@H]2O[C@H](CO)[C@@]3(OS(=O)(=O)C=C3N)[C@H]2O[Si](C)(C)C(C)(C)C)c(=O)[nH]c1=O` gave a concentration giving a half-maximal response (EC50) in the test on MT4 [1] of over 80 µM. For the same compound, the Selectivity index in test [2] is under 2.5. Moreover, the cytotoxic concentration (CC50) with MT4 [3] was determined as 229 µM.

Regarding `Cc1cn([C@@H]2O[C@H](CO[Si](C)(C)C(C)(C)C)[C@@]3(OS(=O)(=O)C=C3N)[C@H]2O[Si](C)(C)C(C)(C)C)c(=O)n(C)c1=O`, the 50% effective concentration (EC50) in the test on MT4 [1] was 0.059 µM. Besides, the Selectivity index in test [2] worked out at 4090. For the same compound, in the test with MT4 [3], the cytotoxic concentration (CC50) is 240 µM.

In the test with MT4 [1], `CCn1c(=O)c(C)cn([C@@H]2O[C@H](CO[Si](C)(C)C(C)(C)C)[C@@]3(OS(=O)(=O)C=C3N)[C@H]2O[Si](C)(C)C(C)(C)C)c1=O` registered an EC50 of 0.123 µM. Also, the Selectivity index in test [2] stood at 1000. The compound also displayed a 50% cytotoxic concentration (CC50) with MT4 [3] of 123 µM.

Consider `C=CCn1c(=O)c(C)cn([C@@H]2O[C@H](CO[Si](C)(C)C(C)(C)C)[C@@]3(OS(=O)(=O)C=C3N)[C@H]2O[Si](C)(C)C(C)(C)C)c1=O`, for which the half-maximal effective concentration (EC50) with MT4 [1] came out at 0.233 µM. For the same compound, in test [2], the Selectivity index is over 1420.

For the compound `C=CCn1c(=O)ccn([C@@H]2O[C@H](CO[Si](C)(C)C(C)(C)C)[C@@]3(OS(=O)(=O)C=C3N)[C@H]2O[Si](C)(C)C(C)(C)C)c1=O`, the EC50 in the test on MT4 [1] was determined as 0.615 µM. Moreover, in test [2], the Selectivity index came out at 15. In the test on MT4 [3], the 50% cytotoxic concentration (CC50) was 8.9 µM.

Take `CC(C)=CCN1Cc2cccc3[nH]c(=S)n(c23)C[C@@H]1C`: the EC50 in the test on MT4 [1] was 0.076 µM. For the same compound, the Selectivity index in test [2] was over 1050. In the test on MT4 [3], this compound came in with a cytotoxic concentration (CC50) of over 80 µM.

Take `CC(C)(C)[Si](C)(C)OC[C@H]1O[C@@H](n2ccc(N)nc2=O)[C@H](O[Si](C)(C)C(C)(C)C)[C@]12OS(=O)(=O)C=C2N`: the concentration for a half-maximal effect (EC50) with MT4 [1] stood at 1 µM. In addition, the Selectivity index in test [2] was over 360. The compound further had a CC50 in the test on MT4 [3] of over 360 µM.

As to `Cc1ccnc2c1NC(=O)c1cccnc1N2C1CC1` [NEVIRAPINE], a half-maximal response in the test on MT4 [1] (EC50) required 0.128 µM. In test [2], the Selectivity index was over 625. Further, the CC50 in the test on MT4 [3] is over 80 µM.

On to `Cc1cn([C@@H]2O[C@H](CO[Si](C)(C)C(C)(C)C)[C@@]3(OS(=O)(=O)C=C3N)[C@H]2O[Si](C)(C)C(C)(C)C)c(=O)nc1N`, for which the EC50 with MT4 [1] is 0.127 µM. Moreover, the Selectivity index in test [2] amounted to 246. The same compound gave a CC50 in the test on MT4 [3] of 31 µM.

`CC(=O)O[C@H]1[C@H](n2cc(C)c(=O)[nH]c2=O)O[C@H](COC(=O)c2ccccc2)[C@@]12OS(=O)(=O)C=C2N` displayed a half-maximal effective concentration (EC50) in the test with MT4 [1] of over 200 µM. In the test with MT4 [3], this compound yielded a CC50 of over 200 µM.

`CC(C)(C)[Si](C)(C)OC[C@H]1O[C@@H](n2ccc(=O)[nH]c2=O)[C@H](O[Si](C)(C)C(C)(C)C)C12OS(=O)(=O)C=C2N` (some centres undefined) registered an EC50 in the test on MT4 [1] of 0.206 µM. Moreover, in test [2], the Selectivity index came to 73. The CC50 with MT4 [3] came out at 15 µM.

`CC(C)=CCn1c(=O)c(C)cn([C@@H]2O[C@H](CO[Si](C)(C)C(C)(C)C)[C@@]3(OS(=O)(=O)C=C3N)[C@H]2O[Si](C)(C)C(C)(C)C)c1=O` gave an EC50 in the test on MT4 [1] of 0.377 µM. In addition, the Selectivity index in test [2] stood at 183. Also, the CC50 in the test with MT4 [3] is 69 µM.
